Experimental findings from ChEMBL document CHEMBL1122783, “Synthesis of 2-(2,3-dihydro-2-oxo-1,3,4-oxadiazol-5-yl) benzo heterocycles. A novel series of orally active antiallergic agents” (J Med Chem, 1984) are described below.

The species named for assay [1] is Rattus norvegicus. Put plainly: Concentration required to inhibit antigen-induced release of histamine (AIR) by 50% from rat peritoneal mast cells (RMC) (in vitro). The format is functional, cell-based. As to conditions: Mast cell, read-out: I-50. In a few lines: (§1)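 Rat peritoneal mast cells passively sensitized in vitro with rat anti-ovalbumin serum; compounds dissolved in Me2SO (final 0.17%). Antigen-induced and spontaneous (no antigen) histamine release measured after 15-min incubation; released and residual extracted histamine determined fluorometrically on an AutoAnalyzer.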

In assay [2] the test system is Rattus norvegicus. Description: Inhibition of IgE-mediated passive cutaneous anaphylaxis (PCA) by 50% in rat dosed perorally. As to conditions: po.
The species named for assay [3] is Rattus norvegicus. Put plainly: Concentration required to inhibit antigen-induced release of histamine (AIR) by 50% from rat peritoneal mast cells (RMC) (in vitro); f = Stimulation of AIR. Format: functional, cell-based. In a few lines:
as §1

Assay [4] is filed under the species Rattus norvegicus. Description: Concentration required to inhibit antigen-induced release of histamine (AIR) by 50% from rat peritoneal mast cells (RMC) (in vitro). The format is functional, cell-based. In a few lines: as §1

Some results are limits rather than exact numbers.

By ED50 is commonly meant the midpoint of the dose-response relation. For `Cc1ccc2c(c1)nc(-c1nnc(O)o1)n2C`, the IC50 in the assay filed under Rattus norvegicus [1] came to 6000 nM. In the assay with Rattus norvegicus [2], this compound gave an ED50 of 5 mg/kg.

In the case of `Oc1nnc(-c2cc3ccccc3o2)o1`, the IC50 in the assay listed under Rattus norvegicus [1] came out at 1500 nM. In the assay on Rattus norvegicus [2], this compound returned an ED50 of 2 mg/kg. On to `Cn1c(-c2n[nH]c(O)n2)nc2ccccc21`, for which the I-50 entry in the assay filed under Rattus norvegicus [3] was “Stimulation of AIR”.

Take `CCOC(=O)Cn1nc(-c2nc3ccccc3o2)oc1=O`: in the assay listed under Rattus norvegicus [4], the I-50 entry is listed as “Stimulation of AIR”. With `CC1=C(c2nnc(O)o2)Cc2ccccc21`, the I-50 entry in the assay listed under Rattus norvegicus [4] is “Stimulation of AIR”. This compound showed an ED50 with Rattus norvegicus [2] of over 100 mg/kg. Take `CCOC(=O)c1ccc2oc(-c3nnc(O)o3)nc2c1`: the IC50 in the assay filed under Rattus norvegicus [1] stood at 1000 nM. On the same count and under the same terms, next, `Cc1cccc2oc(-c3nnc(O)o3)nc12`: 1000 nM.

In the case of `Cn1c(-c2nnc(O)o2)nc2ccccc21`, the IC50 in the assay listed under Rattus norvegicus [1] came out at 900 nM. Moreover, it took a dose of 1 mg/kg to reach the 50% effect level with Rattus norvegicus [2] (ED50).

For `Cc1ccc2nc(-c3nnc(O)o3)oc2c1`, the IC50 in the assay filed under Rattus norvegicus [1] is 5000 nM. In the assay with Rattus norvegicus [2], the ED50 turned out to be 2 mg/kg. Regarding `CCOC(=O)n1nc(-c2nc3ccc(C)cc3o2)oc1=O`, the I-50 result in the assay filed under Rattus norvegicus [4] was “Stimulation of AIR”. For the compound `Oc1nnc(-c2cc3ccccc3[nH]2)o1`, in the assay filed under Rattus norvegicus [1], the IC50 is 33000 nM. For the compound `COC(=O)c1cc(OC)c2oc(-c3nnc(O)o3)nc2c1`, the IC50 in the assay filed under Rattus norvegicus [1] came out at 300 nM. In the assay with Rattus norvegicus [2], this compound showed an ED50 of 9 mg/kg.

With `Oc1nnc(-c2nc3ccccc3o2)o1`, the IC50 in the assay listed under Rattus norvegicus [1] is 1200 nM. In the assay with Rattus norvegicus [2], this compound gave an ED50 of 3 mg/kg. The like results for `Oc1nnc(-c2nc3cc(Cl)ccc3o2)o1` were, in that order, 350 nM and 16 mg/kg. Turning to `Cn1nc(-c2nc3ccccc3o2)oc1=O`, the I50 result in the assay filed under Rattus norvegicus [3] is “Stimulation of AIR”.

As to `CC(=O)n1nc(-c2nc3ccccc3n2C)oc1=O`, in the assay filed under Rattus norvegicus [1], the IC50 is 500 nM. Consider `Oc1nnc(-c2cc3cc(Cl)ccc3[nH]2)o1`, for which the ED50 in the assay on Rattus norvegicus [2] was 9 mg/kg. Regarding `Oc1nnc(-c2sc3ccccc3c2Cl)o1`, the IC50 in the assay filed under Rattus norvegicus [1] was 200 nM. This compound showed an ED50 with Rattus norvegicus [2] of over 125 mg/kg.

For the compound `CCOC(=O)n1nc(-c2nc3cc(C)ccc3n2C)oc1=O`, the I-50 entry in the assay filed under Rattus norvegicus [4] was “Stimulation of AIR”. Turning to `O=C(/C=C/c1ccccc1)n1nc(-c2nc3ccccc3o2)oc1=O`, the IC50 in the assay listed under Rattus norvegicus [1] is 15000 nM. In the case of `CCOC(=O)n1nc(-c2nc3ccccc3n2C)oc1=O`, in the assay filed under Rattus norvegicus [4], the I-50 entry is “Stimulation of AIR”. On to `Oc1n[nH]c(-c2nc3ccccc3o2)n1`, for which the IC50 in the assay listed under Rattus norvegicus [1] was found to be 60000 nM.

With `CCOC(=O)n1nc(-c2nc3ccccc3o2)oc1=O`, in the assay listed under Rattus norvegicus [4], the I-50 entry is recorded as “Stimulation of AIR”. In the case of `CC(=O)n1nc(-c2nc3ccccc3o2)oc1=O`, in the assay listed under Rattus norvegicus [1], the IC50 worked out at 1400 nM.

As for `Cc1ccc2oc(-c3nnc(O)o3)nc2c1`, the IC50 in the assay listed under Rattus norvegicus [1] is 400 nM. This compound also gave an ED50 in the assay with Rattus norvegicus [2] of 2 mg/kg. For `O=C([O-])c1cc(=O)c2c(OCC(O)COc3cccc4oc(C(=O)[O-])cc(=O)c34)cccc2o1.[Na+].[Na+]` [CROMOLYN SODIUM], the IC50 in the assay listed under Rattus norvegicus [1] came to 3000 nM. In addition, the ED50 in the assay on Rattus norvegicus [2] is 6 mg/kg.
